{
  "source": "paper PMC6097893",
  "about": "(Cell chemical biology, 2018)",
  "key": {"[1]": {"system": "DENV2 NGC E-M196V mutant virus", "assay": "Viral infectivity assay", "assay_type": "cell-based, dengue virus serotype 2", "settings": "versus DENV2 NGC wildtype", "outline": "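DENV2 inoculum in EBSS at MOI 1 pre-incubated with test compound over a concentration series, 45 min at 37 °C. The mixture was added to cell monolayers for 1 h at 37 °C, then washed off with PBS. Inhibitor-free medium was added for 24 h (single cycle). Supernatant yield was titred by plaque assay on BHK-21 cells with CMC overlay, 4.5 days, crystal violet.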"}, "ZIKV PF13-251013-18": {"system": "ZIKV PF13-251013-18", "assay": "Viral infectivity assay", "assay_type": "cell-based, Zika virus", "settings": "read-out: IC90 against ZIKV PF13-251013-18, Vero cells"}, "DENV2 sE Q271E": {"molecular_target": "DENV2 sE Q271E (Dengue virus type 2, UniProt P14340, Q551E)", "assay": "Biolayer interferometry, DENV2 sE Q271E", "assay_type": "binding, dengue virus serotype 2", "settings": "versus wildtype sE"}, "DENV2 sE-M196V": {"molecular_target": "DENV2 sE-M196V (Dengue virus type 2, UniProt P14340, M476V)", "assay": "Biolayer interferometry, DENV2 sE-M196V", "assay_type": "binding, dengue virus serotype 2", "settings": "versus wildtype sE"}},
  "data": [
    {"smiles": "NC(=O)c1cccc(-c2cc(Nc3ccc(OC(F)(F)F)cc3)ncn2)c1", "note": "[GNF-2]", "values": [
      {"measurement": "Sensitivity of DENV2 E-M196V virus to compound", "setting": "[1]", "value": "Reduced sensitivity"},
      {"measurement": "IC90", "setting": "ZIKV PF13-251013-18", "value": 107, "unit": "µM"},
      {"measurement": "Effect of Q271E substitution on binding", "setting": "DENV2 sE Q271E", "value": "affinity comparable to wildtype"},
      {"measurement": "Effect of M196V mutation on binding", "setting": "DENV2 sE-M196V", "value": "more significantly affected"}
    ]}
  ]
}
